Measured values published in ChEMBL document CHEMBL1955767, “Synthesis and biological evaluation of piperidine-substituted triazine derivatives as HIV-1 non-nucleoside reverse transcriptase inhibitors” (Eur J Med Chem, 2012).
Structures can show the parent of a compound that is named as a salt. Calls of active or inactive are those of the source. No cut-off for these calls is given here.

How the values were obtained:
[1] = test system: Human immunodeficiency virus 1; assay: Antiviral activity against HIV1 3B infected in human MT4 cells assessed as protection against virus-induced cytotoxicity after 5 days by MTT assay; type: functional, organism-based; settings: Human immunodeficiency virus 1, 3B, MT4, 120 h
Method in brief: (§1)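 MT-4 cells (6×10^5 cells/mL) infected with HIV-1 IIIB or HIV-2 ROD at 100–300 CCID50. Compounds added at 10× stock as serial fivefold dilutions in triplicate, with untreated infected and mock-infected controls run alongside. Viability read by MTT reduction at 540 and 690 nm 5 days post-infection, using the median OD of three wells.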

[2] = Cytotoxicity against human MT4 cells after 5 days by MTT assay; type: cell-based
Method in brief: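 Mock-infected MT-4 cells (6×10^5 cells/mL) received serial fivefold compound dilutions in triplicate, run in parallel with the infected series. After 5 days, viability measured by MTT formazan absorbance at 540 and 690 nm, using the median OD of three wells.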

[3] = Selectivity index, ratio of CC50 for human MT4 cells to EC50 for HIV1 3B; type: toxicity, cell-based; settings: read-out: Ratio CC50/EC50
Method in brief: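 Ratio CC50/EC50, both taken from the same 5-day MTT run in MT-4 cells. CC50 is from mock-infected wells.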

[4] = test system: Human immunodeficiency virus 2; assay: Antiviral activity against HIV2 ROD infected in human MT4 cells assessed as inhibition of viral replication; type: functional, organism-based; settings: ISOLATE ROD; method in brief: as §1
[5] = test system: Human immunodeficiency virus 1; assay: Antiviral activity against HIV1 expressing reverse transcriptase K103N/Y181C mutant infected in human MT4 cells assessed as protection against virus-induced cytotoxicity after 5 days by MTT assay; type: functional, organism-based; settings: Human immunodeficiency virus 1, MT4, 120 h
Method in brief: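 MT-4 cells, in exponential growth, pelleted and resuspended at 6×10^5 cells/mL, then infected or mock-infected. Compound added at start as serial fivefold dilutions in triplicate wells. Viability read by MTT reduction to formazan at 540 and 690 nm after 5 days.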

[6] = molecular target: Human immunodeficiency virus type 1 reverse transcriptase (Human immunodeficiency virus 1, UniProt Q72547); assay: Inhibition of HIV1 reverse transcriptase assessed as incorporation of biotin-dUTP into poly(rA)-oligo(dT)
Method in brief: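 ELISA-format RT kit with a poly(rA)-oligo(dT) homopolymer template/primer bound to the plate. Wild-type HIV-1 RT activity measured as biotin-dUTP incorporation into the template.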

CNc1nc(Nc2c(C)cc(C)cc2C)nc(NC2CCN(Cc3ccc(OC)cc3)CC2)n1
EC50 [1]: 0.0095 µM | CC50 at 120 h [2]: 22.1 µM | selectivity ratio [3]: 2310 | Activity [4]: inactive | EC50 [5]: 5.8 µM

CNc1nc(Nc2c(C)cc(C)cc2C)nc(NC2CCN(C(=O)c3ccc([N+](=O)[O-])cc3)CC2)n1
EC50 [1]: 1.79 µM | CC50 at 120 h [2]: 33.2 µM | selectivity ratio [3]: 18 | Activity [4]: inactive | EC50 [5]: > 33.2 µM

CNc1nc(Nc2c(C)cc(C)cc2C)nc(NC2CCN(Cc3cccc(C#N)c3)CC2)n1
EC50 [1]: 0.007 µM | CC50 at 120 h [2]: 23 µM | selectivity ratio [3]: 3240 | Activity [4]: inactive | EC50 [5]: 4.6 µM | IC50 [6]: 1.97 µM

CC(C)Nc1cccnc1N1CCN(C(=O)c2cc3cc(NS(C)(=O)=O)ccc3[nH]2)CC1 [DELAVIRDINE MESYLATE]
EC50 [1]: 0.0326 µM | CC50 at 120 h [2]: > 36.2 µM | selectivity ratio [3]: > 1100 | EC50 [5]: > 36.2 µM

COc1nc(Nc2c(C)cc(C)cc2C)nc(NC2CCN(Cc3ccc([N+](=O)[O-])cc3)CC2)n1
EC50 [1]: 0.0094 µM | CC50 at 120 h [2]: 15.4 µM | selectivity ratio [3]: 1640 | Activity [4]: inactive | EC50 [5]: ≥ 6.1 µM

COc1ccc(CN2CCC(Nc3nc(Nc4c(C)cc(C)cc4C)nc(OC)n3)CC2)cc1
EC50 [1]: 0.0097 µM | CC50 at 120 h [2]: 19.8 µM | selectivity ratio [3]: 2040 | Activity [4]: inactive | EC50 [5]: 7.4 µM

COc1nc(Nc2c(C)cc(C)cc2C)nc(NC2CCN(C(=O)c3ccc(O)cc3)CC2)n1
EC50 [1]: 1.66 µM | CC50 at 120 h [2]: 121 µM | selectivity ratio [3]: 73 | Activity [4]: inactive | EC50 [5]: > 121 µM

O=C1Nc2ccc(Cl)cc2[C@@](C#CC2CC2)(C(F)(F)F)O1 [EFAVIRENZ]
CC50 at 120 h [2]: > 6.3 µM | selectivity ratio [3]: > 1190 | EC50 [5]: 0.57 µM

CNc1nc(Nc2c(C)cc(C)cc2C)nc(NC2CCN(C(=O)c3ccccc3)CC2)n1
EC50 [1]: 0.224 µM | CC50 at 120 h [2]: 30.9 µM | selectivity ratio [3]: 132 | Activity [4]: inactive | EC50 [5]: > 30.9 µM

COc1nc(Nc2c(C)cc(C)cc2C)nc(NC2CCN(Cc3ccc(C#N)cc3)CC2)n1
EC50 [1]: 0.0092 µM | CC50 at 120 h [2]: 14.6 µM | selectivity ratio [3]: 1600 | Activity [4]: inactive | EC50 [5]: 1.6 µM | IC50 [6]: 1.77 µM

COc1nc(Nc2c(C)cc(C)cc2C)nc(NC2CCN(Cc3cccc(C#N)c3)CC2)n1
EC50 [1]: 0.0098 µM | CC50 at 120 h [2]: 23.5 µM | selectivity ratio [3]: 2380 | Activity [4]: inactive | EC50 [5]: 4.6 µM

COc1nc(Nc2c(C)cc(C)cc2C)nc(NC2CCN(C(=O)c3ccccc3)CC2)n1
EC50 [1]: 1.79 µM | CC50 at 120 h [2]: 28.8 µM | selectivity ratio [3]: 16 | Activity [4]: inactive | EC50 [5]: > 28.8 µM

COc1nc(Nc2c(C)cc(C)cc2C)nc(NC2CCN(C(=O)c3ccc([N+](=O)[O-])cc3)CC2)n1
EC50 [1]: 4.37 µM | CC50 at 120 h [2]: ≥ 25.2 µM | selectivity ratio [3]: ≥ 6 | Activity [4]: inactive | EC50 [5]: > 25.2 µM

COc1nc(Nc2c(C)cc(C)cc2C)nc(NC2CCN(Cc3ccccc3C#N)CC2)n1
EC50 [1]: 0.0192 µM | CC50 at 120 h [2]: 28 µM | selectivity ratio [3]: 1460 | Activity [4]: inactive | EC50 [5]: 6.7 µM

Cc1cc(C#N)cc(C)c1Oc1nc(Nc2ccc(C#N)cc2)nc(N)c1Br [ETRAVIRINE]
CC50 at 120 h [2]: > 4.6 µM | EC50 [5]: 0.026 µM

Nc1ccn([C@H]2CC[C@@H](CO)O2)c(=O)n1 [ZALCITABINE]
EC50 [1]: 1.04 µM | CC50 at 120 h [2]: > 94.7 µM | selectivity ratio [3]: > 93

Cc1cn([C@H]2C[C@H](N=[N+]=[N-])[C@@H](CO)O2)c(=O)[nH]c1=O [ZIDOVUDINE]
EC50 [1]: 0.0206 µM | CC50 at 120 h [2]: 250 µM | selectivity ratio [3]: 12200 | EC50 [5]: 0.0086 µM

CNc1nc(Nc2c(C)cc(C)cc2C)nc(NC2CCN(Cc3ccc([N+](=O)[O-])cc3)CC2)n1
EC50 [1]: 0.0082 µM | CC50 at 120 h [2]: 10.2 µM | selectivity ratio [3]: 1230 | Activity [4]: inactive | EC50 [5]: ≥ 2.6 µM

Cc1ccnc2c1NC(=O)c1cccnc1N2C1CC1 [NEVIRAPINE]
EC50 [1]: 0.0901 µM | CC50 at 120 h [2]: > 15 µM | EC50 [5]: 11.2 µM

COc1nc(Nc2c(C)cc(C)cc2C)nc(NC2CCN(Cc3ccc(F)cc3)CC2)n1
EC50 [1]: 0.0115 µM | CC50 at 120 h [2]: 24.7 µM | selectivity ratio [3]: 2140 | Activity [4]: inactive | EC50 [5]: 6.5 µM

COc1nc(Nc2c(C)cc(C)cc2C)nc(NC2CCN(Cc3ccccc3)CC2)n1
EC50 [1]: 0.0113 µM | CC50 at 120 h [2]: 28.6 µM | selectivity ratio [3]: 2510 | Activity [4]: inactive | EC50 [5]: 4.8 µM

CNc1nc(Nc2c(C)cc(C)cc2C)nc(NC2CCN(Cc3ccc(F)cc3)CC2)n1
EC50 [1]: 0.0102 µM | CC50 at 120 h [2]: 25.6 µM | selectivity ratio [3]: 2880 | Activity [4]: inactive | EC50 [5]: 4.9 µM

CNc1nc(Nc2c(C)cc(C)cc2C)nc(NC2CCN(C(=O)c3ccc(O)cc3)CC2)n1
EC50 [1]: 0.932 µM | CC50 at 120 h [2]: 55.4 µM | selectivity ratio [3]: 60 | Activity [4]: inactive | EC50 [5]: > 55.4 µM

CNc1nc(Nc2c(C)cc(C)cc2C)nc(NC2CCN(Cc3ccccc3)CC2)n1
EC50 [1]: 0.0088 µM | CC50 at 120 h [2]: 28.4 µM | selectivity ratio [3]: 3190 | Activity [4]: inactive | EC50 [5]: 5 µM | IC50 [6]: 2.46 µM

CNc1nc(Nc2c(C)cc(C)cc2C)nc(NC2CCN(C(=O)c3ccc(C(=O)O)cc3)CC2)n1
EC50 [1]: ≥ 127 µM | CC50 at 120 h [2]: ≥ 255 µM | selectivity ratio [3]: ≥ 2 | Activity [4]: inactive | EC50 [5]: > 255 µM

CNc1nc(Nc2c(C)cc(C)cc2C)nc(NC2CCN(Cc3ccccc3C#N)CC2)n1
EC50 [1]: 0.0099 µM | CC50 at 120 h [2]: 24.7 µM | selectivity ratio [3]: 2500 | Activity [4]: inactive | EC50 [5]: 4.6 µM

CNc1nc(Nc2c(C)cc(C)cc2C)nc(NC2CCN(Cc3ccc(C#N)cc3)CC2)n1
EC50 [1]: 0.0085 µM | CC50 at 120 h [2]: 10 µM | selectivity ratio [3]: 1190 | Activity [4]: inactive | EC50 [5]: 1.3 µM

COc1nc(Nc2c(C)cc(C)cc2C)nc(NC2CCN(C(=O)c3ccc(C(=O)O)cc3)CC2)n1
EC50 [1]: 36.2 µM | CC50 at 120 h [2]: ≥ 149 µM | selectivity ratio [3]: ≥ 4 | Activity [4]: inactive | EC50 [5]: > 149 µM
